ChEMBL document CHEMBL1132588, “Synthesis, CoMFA analysis, and receptor docking of 3,5-diacyl-2, 4-dialkylpyridine derivatives as selective A3 adenosine receptor antagonists” (J Med Chem, 1999)

Assays:
[1] = target: T1, Adenosine receptor A3 (Homo sapiens) (UniProt P0DMS8); experiment: (§1) Displacement of specific [125 I]AB-MECA binding at human Adenosine A3 receptor expressed in HEK cells; type: cell-based; settings: HEK293
T1 sequence (whole entry): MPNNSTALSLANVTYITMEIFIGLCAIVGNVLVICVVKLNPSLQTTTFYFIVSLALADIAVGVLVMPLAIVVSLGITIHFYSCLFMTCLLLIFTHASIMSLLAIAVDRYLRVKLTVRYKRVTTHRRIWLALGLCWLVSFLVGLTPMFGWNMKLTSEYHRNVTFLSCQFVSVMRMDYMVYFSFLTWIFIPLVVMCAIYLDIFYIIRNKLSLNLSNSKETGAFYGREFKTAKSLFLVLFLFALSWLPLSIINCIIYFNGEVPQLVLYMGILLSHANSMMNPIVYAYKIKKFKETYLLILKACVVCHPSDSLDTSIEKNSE

[2] = species on record: Rattus norvegicus; experiment: Ratio of binding affinities for rat A1 receptor against human A3 receptor, [Ki(rA1) / Ki (hA3)].
Procedure, shortened: (§2)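 Ratio of Ki values from binding assays. For A3, [125I]AB-MECA (final 0.3 nM) bound membranes of HEK-293 cells expressing human A3 (clone HS-21a) or CHO cells expressing rat A3, in Tris/Mg2+/EDTA buffer at pH 8.0. For rat A1, [3H]R-PIA bound cerebral cortex membranes, with adenosine deaminase (3 units/mL) present, including a 30 min preincubation at 30 °C.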

[3] = target: T2, Adenosine receptor A1 (Rattus norvegicus, UniProt P25099); experiment: (§3) Displacement of specific [3H]-CGS- 21680R-PIA binding to Adenosine A1 receptor in rat brain membranes.; type: cell membranes; settings: in the assay text read “[3H]R-PIA” for “[3H]-CGS- 21680R-PIA”
T2 sequence (P25099 whole entry): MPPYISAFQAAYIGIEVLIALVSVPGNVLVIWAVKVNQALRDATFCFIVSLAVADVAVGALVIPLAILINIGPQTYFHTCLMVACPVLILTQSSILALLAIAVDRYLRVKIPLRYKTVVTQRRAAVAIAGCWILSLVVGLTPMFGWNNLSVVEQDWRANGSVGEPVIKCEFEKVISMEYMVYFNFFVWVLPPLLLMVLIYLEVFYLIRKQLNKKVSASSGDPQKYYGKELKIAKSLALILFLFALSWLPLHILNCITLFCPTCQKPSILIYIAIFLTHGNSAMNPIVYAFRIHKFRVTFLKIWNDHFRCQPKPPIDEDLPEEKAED
Procedure, shortened: (§4)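 A1 binding used [3H]R-PIA on rat cerebral cortex membranes. Adenosine deaminase (3 units/mL) was included in membrane preparation, in a 30 min preincubation at 30 °C, and throughout radioligand incubation. Competitors were DMSO stocks diluted in buffer, with DMSO never above 2%.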

[4] = species on record: Rattus norvegicus; experiment: Ratio of the binding affinities against rat A3 receptor / rat A3 receptor, Ki(rA1) / Ki (rA3).; procedure, shortened: as §2
[5] = species on record: Rattus norvegicus; experiment: Ratio of the binding affinities against rat A3 receptor / human A3 receptor, Ki(rA1) / Ki (hA3).; procedure, shortened: as §2
[6] = target: Adenosine receptor A2a (Rattus norvegicus, UniProt P30543); experiment: Inhibition of [3H]-CGS- 21680 binding to Adenosine A2A receptor in rat striatal membranes.; type: cell membranes, Membrane
Adenosine receptor A2a, sequence (P30543 whole entry): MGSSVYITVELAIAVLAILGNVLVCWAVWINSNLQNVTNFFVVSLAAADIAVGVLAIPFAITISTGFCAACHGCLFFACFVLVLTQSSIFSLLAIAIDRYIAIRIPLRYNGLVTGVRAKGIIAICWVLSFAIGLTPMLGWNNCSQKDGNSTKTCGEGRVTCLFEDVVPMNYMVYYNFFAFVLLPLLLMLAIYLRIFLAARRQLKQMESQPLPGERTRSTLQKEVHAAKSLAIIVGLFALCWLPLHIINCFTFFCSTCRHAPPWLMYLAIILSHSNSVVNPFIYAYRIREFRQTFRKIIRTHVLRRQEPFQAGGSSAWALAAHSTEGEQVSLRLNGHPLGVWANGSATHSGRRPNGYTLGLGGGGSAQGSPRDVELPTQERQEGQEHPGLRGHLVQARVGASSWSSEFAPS

[7] = target: T3, Adenosine receptor A3 (Homo sapiens, UniProt P0DMS8); experiment: as §1; type: cell-based, HEK293
T3 sequence (P0DMS8 whole entry): T1 sequence (whole entry)
Procedure, shortened: (§5)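 Membranes from HEK-293 cells stably expressing human A3 receptor (clone HS-21a), or from CHO cells stably expressing rat A3 receptor (rat: n = 3-5), in 50 mM Tris, 10 mM Mg2+, 1 mM EDTA, pH 8.0. Membranes at 0.3 mg protein/mL with [125I]AB-MECA at 0.3 nM final. Nonspecific binding defined with R-PIA. Competitors were dissolved in DMSO (≤2% final) and tested at ≥5 concentrations spanning 3 log units. Bound ligand was separated by GF/B filtration with three buffer rinses; Ki was derived.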

[8] = target: T4, Adenosine receptor A3 (Rattus norvegicus, UniProt P28647); experiment: Displacement of specific [125I]AB-MECA binding at rat Adenosine A3 receptor stably expressed in CHO cells; type: cell-based
T4 sequence (P28647 whole entry): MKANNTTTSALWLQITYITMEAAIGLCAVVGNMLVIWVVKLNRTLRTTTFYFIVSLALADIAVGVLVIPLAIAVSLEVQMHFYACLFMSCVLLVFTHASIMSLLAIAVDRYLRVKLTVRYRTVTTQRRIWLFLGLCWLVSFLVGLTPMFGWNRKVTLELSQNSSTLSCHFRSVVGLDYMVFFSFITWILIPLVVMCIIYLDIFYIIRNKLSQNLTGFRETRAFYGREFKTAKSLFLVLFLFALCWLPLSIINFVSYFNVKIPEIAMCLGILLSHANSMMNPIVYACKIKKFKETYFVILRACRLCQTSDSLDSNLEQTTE

[9] = target: Adenosine receptor A2a (Rattus norvegicus) (UniProt P30543); experiment: (§6) Displacement of specific [3H]-CGS- 21680 binding to Adenosine A2A receptor in rat striatal membranes; type: cell membranes; parameters: concentration or dose not given beside the values; settings: Membrane, concentration not given here
Adenosine receptor A2a (Rattus norvegicus), sequence (P30543 whole entry): as the sequence (P30543 whole entry) above
Procedure, shortened: (§7)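 Rat striatal membranes labelled with [3H]CGS 21680 for A2A binding. Adenosine deaminase (3 units/mL) was present during membrane preparation, during a 30 min preincubation at 30 °C, and during radioligand incubation. Competitors were dissolved in DMSO and diluted in buffer (DMSO ≤2%).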

[10] = target: T5, Adenosine receptor A1 (Rattus norvegicus) (UniProt P25099); experiment: as §3; type: cell membranes; settings: concentration not given here; procedure, shortened: as §4
T5 sequence (whole entry): T2 sequence (P25099 whole entry)

[11] = target: T1, Adenosine receptor A3 (Homo sapiens); experiment: as §1; type: cell-based; settings: HEK293; concentration not given here; procedure, shortened: as §5
[12] = target: Adenosine receptor A2a (Rattus norvegicus) (UniProt P30543); experiment: as §6; type: cell membranes; settings: Membrane; procedure, shortened: as §7

pKi [1] | Ratio [2] | Ki [3] [µM] | Ki [6] [µM] | Ki [7] [µM] | Structure (SMILES) | other results
6.92 |  |  |  |  | CCOC(=O)c1c(CC)nc(-c2ccccc2)c(C(=O)OCC)c1C | 
7.67 | > 3000 | 0.041 |  |  | CCOC(=O)c1c(-c2ccccc2)nc(CC)c(C(=O)SCC)c1CC | Ratio [4]: > 100; Ratio [5]: 21
7.6 |  | 16.5 | 67.1 | 0.248 | CCCOC(=O)c1c(-c2ccccc2)nc(CC)c2c1CCSC2=O | Ki [8]: 2.58 µM
8.01 | 630 | 6.05 | 9.67 | 0.00967 | CCCc1c(C(=O)SCC)c(CC)nc(-c2ccccc2)c1C(=O)OCCCF | Ratio [4]: 12; Ratio [5]: 53; Ki [8]: 0.512 µM
 |  |  |  |  | CCNC(=O)c1c(C)nc(-c2ccccc2)c(C(=O)OCC)c1CC | inhibition [9]: < 10%; inhibition [10]: < 10%; inhibition [11]: < 10%
 |  | 25.1 | 43.6 |  | CCCc1c2c(nc(-c3ccccc3)c1C(=O)OCC)CCSC2=O | 
7.72 |  | 15.6 | 2.05 | 0.0189 | CCCOC(=O)c1c(-c2ccccc2)nc(CC)c(C(=O)SCC)c1CCC | Ratio [4]: 140; Ratio [5]: 6
5.41 |  |  |  |  | CCOC(=O)c1c(C)nc(C2CCCC2)c(C(=O)OCc2ccccc2)c1C#Cc1ccccc1 | 
5.56 |  |  |  |  | CCOC(=O)c1c(C)nc(-c2ccccc2)c(C(=O)OCc2ccccc2)c1C#Cc1ccccc1 | 
5.58 |  |  |  |  | CCSC(=O)c1c(C)nc(-c2ccccc2)c(C(=O)OCc2ccccc2)c1CC | 
5.35 |  |  |  |  | CCOC(=O)c1c(C)nc(-c2ccccc2)c(C(=O)OCC)c1C | 
8.37 | 2700 | 11.5 | 7.33 |  | CCSC(=O)c1c(CC)nc(-c2ccccc2)c(C(=O)OCCF)c1CC | Ratio [4]: 19; Ratio [5]: 140; Ki [8]: 0.6 µM
6.11 |  |  |  |  | CCOC(=O)c1c(C)nc(-c2ccccc2)c(C(=O)OCC)c1C(OC)OC | 
6.96 |  | 16 |  | 0.109 | CCCOC(=O)c1c(-c2ccccc2)nc(CCOCc2ccccc2)c(C(=O)SCC)c1CCC | 
5.7 |  | 5.79 |  | 1.99 | CCOC(=O)c1c(-c2ccccc2)nc(CC)c2c1CCCNC2=O | Displacement [12]: < 10%
7.8 |  |  |  |  | CCCSC(=O)c1c(CC)nc(-c2ccccc2)c(C(=O)OCC)c1CC | 
7.37 |  |  |  |  | CCOC(=O)c1c(-c2ccccc2)nc(C)c(C(=O)SCC)c1CC | 
5.89 |  |  |  |  | CCOC(=O)c1c(-c2ccccc2)nc(CC)c(C(=O)O)c1CC | 
6.77 |  |  |  |  | CCCOC(=O)c1c(-c2ccccc2)nc(CC)c(C(=O)SCC)c1CCCO | 
7.29 | 210 | 10.8 | 5.59 | 0.0511 | CCCOC(=O)c1c(-c2ccccc2)nc(CC)c(C(=O)SCCO)c1CCC | 
6.61 | 2 | 0.49 | 1.14 | 0.243 | CCOC(=O)c1c(-c2ccccc2)nc(CC)c(C(=O)SCC)c1CCN1C(=O)c2ccccc2C1=O | 
7.22 | 140 | 8.09 | 27.4 | 0.0599 | CCCOC(=O)c1c(-c2ccccc2)nc(CC)c(C(=O)SCC)c1CCCF | Ratio [4]: 9; Ratio [5]: 15; Ki [8]: 0.9 µM
7.51 | 1300 | 41 |  | 0.0311 | CCCOC(=O)c1c(-c2ccc(F)cc2)nc(CC)c(C(=O)SCC)c1CCC | inhibition [9]: 50%
